# A selection: hits, their analogues and other compounds. The true share with any hit is near 1.1%.
# Yeast growth tox = Compounds toxic to wild-type S. cerevisiae growth | A595 turbidity, 16 h | growth inhibition, % at 25 µM (by protocol) | hit rate 0.3% among 30,000 | AID 685;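 active = mutant and wild-type yeast strains alike exhibit over 30% growth inhibition; inconclusive = a strain exceeds 50% while the second remains under 30%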;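 note: 0% = untreated cell controls and 100% = YPD media blanks without cells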
#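 Schedule: 16 h growth with compound, 30 °C. System: yeast, wild-type or eIF2Bepsilon-R284H mutant. Doses: one dose, 25 µM compound[…]. Buffer or medium: YPD. Signal: turbidity measured as absorbance at 595 nm. Read-out basis: growth inhibition (%) versus cell controls and blanks.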
# eIF2B yeast act = modulators of yeast eIF2B activity; S. cerevisiae eIF2B-epsilon R284H, GCN4-lacZ luminescence; inhibition, % at 25 µM (by protocol); hit rate 0.91% among 27,000;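 active = mutant luminescence inhibited past about 50% while wild type luminescence and mutant growth stay under set limits, limit read from the data; inconclusive = mutant versus wild type luminescence inhibition gap past a set limit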
#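 material = yeast eIF2B-epsilon R284H mutant carrying GCN4–beta-galactosidase fusion | schedule = 16 h growth with compound at 30 °C, 90 min Beta-Glo step | measured by = luminescence and A595 | compound dosing = one concentration, 25 µM, 0.25% DMSO | read-out basis = % inhibition of reporter signal and growth versus controls | buffer or medium = YPD medium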
# Numbers without * were called inactive; ? = inconclusive; nt = not tested or not shown; ! = not confirmed by another sample.
SMILES,Yeast growth tox,eIF2B yeast act
O=C(NCC(=O)N(Cc1ccco1)C(C(=O)NC1CCCC1)c1ccncc1)c1cccs1 (configuration not stated),nt,-15
CCC(=O)OCCNc1cc(Sc2nc3ccccc3s2)c2nonc2c1[N+](=O)[O-],52*,nt
c1ccc(SCCc2ccncc2)cc1,9,nt
COc1ccc(NC(=O)C(=O)NCCN2CCN(C(=O)c3cccs3)CC2)cc1,-23,52*
Cc1ccc(NC(=O)CSC2=C(C#N)C(c3ccco3)C3=C(CCCC3=O)N2)cc1 (configuration not stated),6,-7
O=C(CCC(=O)Nc1ccc(Oc2ccccc2)cc1)NCCO,7,-2
CCn1c(NCc2ccccc2Cl)nc2ccccc21,5,19
COc1ccc(N2C(=O)CC(Sc3nc(C)cc(C)c3C#N)C2=O)cc1 (configuration not stated),nt,-17
COn1c(SC2CCCCC2)nc2ccccc2c1=O,-7,10
COc1ccc(OCC(=O)NCc2cccnc2)cc1,nt,12
c1ccc(C2OC3c4cccc5cccc(c45)C3N2c2ccccc2)cc1 (configuration not stated),-9,17
COc1ccc(N(CC(=O)NC2CCCCCC2)S(=O)(=O)c2c(C)nn(C)c2C)cc1,-30,14
CCOC(=O)Cn1c(=O)c(-c2ccccc2NCc2ccccc2)nc2ccccc21,-30,58*
O=c1[nH]c(NC2CCCCC2)nnc1Cc1ccccc1,16,11
CCCC(=O)Nc1sc(C(=O)OC)c(C)c1C(N)=O,-9,58*
CCOC(=O)C1=C(C)NC(C)=C(C(=O)OCC)C1C(=O)OCC(=O)N1CCc2ccccc2C1,0,59*
Cc1cc(-c2ccccc2)nc(N2CCC(C(=O)NCC3CCCCC3)CC2)n1,nt,-19
CCOC(=O)c1sc2nc(SCC#N)n(CCCN3CCCC3=O)c(=O)c2c1C,-11,-2
N#CCCCSC1=C(C#N)C(c2ccccc2Cl)CC(=O)N1 (configuration not stated),-11,38
CCN(CC)S(=O)(=O)c1ccc(S(=O)(=O)Nc2ccc(C(=O)N3CCCC3)cc2)cc1,7,3
COC(=O)c1ccccc1NC(=O)CSc1nc(-c2ccco2)cc(C(F)(F)F)n1,-5,66*
CSc1nc2ccccc2n1CC(=O)Nc1cc(C(F)(F)F)ccc1N1CCOCC1,11,24
COCC(=O)NC(c1ccccc1)c1ccccc1,9,62*
Cc1ccc(-c2nnc(CSc3nc(C(C)C)nc4sc(C)c(C)c34)o2)cc1,nt,26
COCCCN1C(=O)c2ccc(C(=O)Nc3ccc(OC)cc3)cc2C1=O,7,nt
SMILES,Yeast growth tox,eIF2B yeast act
CC1(C)NC(=O)N(CCOCCOc2cccc(Oc3ccccc3)c2)C1=O,2,13
Cc1ccc(-c2nnn(CCC(=O)Nc3ccc4c(c3)OCO4)n2)cc1,-55,8
CCc1c(C)nc2cc(-c3ccc(OC)c(OC)c3)nn2c1N1CCCC1,12,15
Cn1c(=O)[nH]c(=O)c2c1nc(SCC(O)CO)n2Cc1ccccc1Cl (configuration not stated),5,61*
Cc1c(N=Cc2c(O)n(Cc3ccco3)c(=O)c3ccccc23)c(=O)n(-c2ccccc2)n1C,-20,51*!
Cc1ccc(C(=O)Nc2cnc3sc(C)nn3c2=O)cc1,-2,14
CCOC(=O)N1CCC(NS(=O)(=O)c2cc(Br)cnc2N)CC1,2,26
Cc1ccccc1OC(C)C(=O)NC1CCCC1 (configuration not stated),10,13
O=C(NC1CCCCC1)Sc1ccc(Cl)cc1,41*,9
COc1ccc(Oc2nc3c(c(=O)n(C)c(=O)n3C)n2Cc2cccc(OC)c2)cc1,-16,4
O=C(c1ccccc1)N1CCN(C(=O)c2ccncc2)CC1,16,51*
COc1ccc(OCC(=O)Nc2ccc(N3CCOCC3)cc2)cc1,6,21
COc1ccc(C2Oc3ccccc3N2C(C)=O)cc1 (configuration not stated),-34,0
N#Cc1c(N2CCOCC2)nc(-c2ccco2)c2c1CCCC2,-3,57*
O=C(CCl)Nc1cc(-c2ccccc2)nn1-c1ccccc1,59*,nt
CCC(C)(C)n1c(=O)[nH]c2c(c1=O)CCC2,23,12
Cn1c(=O)c2c(nc(Oc3ccc4c(c3)OCO4)n2Cc2ccc(Br)cc2)n(C)c1=O,-42,57*
Clc1ccc(-c2nn3c(-c4cccc(Cl)c4)nnc3s2)cc1,-36,3
O=C(NC1CCCC1)C(c1ccccc1)N(Cc1ccco1)C(=O)Cc1cccs1 (configuration not stated),0,57*
COc1ccc(-n2nc(C(=O)Nc3ccc4c(c3)OCO4)c3ccccc3c2=O)c(OC)c1,-33,-17
CCCCCC(=O)Nc1ccc(N2CCN(C(=O)CCC)CC2)cc1,-4,5
Cc1ccc(S(=O)(=O)NCCC(=O)O)cc1,16,35

# Compound activity from PubChem BioAssay.
